What all share (type): ADME
Data set [1] has as its system Liver microsome. As to the kind of experiment: Drug metabolism in Sprague-Dawley rat liver microsomes assessed as formation of 2-mercapto-3-(4-((6-methoxy-1-methyl-1H-benzo[d]imidazol-2-yl)methoxy)phenyl)propanoic acid at 20 uM after 2 to 4 hrs by radio-HPLC/LC-MS/MS analysis in presence of UDPGA, UDPGA/SAM and NADPH-generating system.
Data set [2] concerns the target T1, UDP-glucuronosyltransferase 2B17 (Homo sapiens, UniProt O75795).
T1 sequence (O75795 whole entry): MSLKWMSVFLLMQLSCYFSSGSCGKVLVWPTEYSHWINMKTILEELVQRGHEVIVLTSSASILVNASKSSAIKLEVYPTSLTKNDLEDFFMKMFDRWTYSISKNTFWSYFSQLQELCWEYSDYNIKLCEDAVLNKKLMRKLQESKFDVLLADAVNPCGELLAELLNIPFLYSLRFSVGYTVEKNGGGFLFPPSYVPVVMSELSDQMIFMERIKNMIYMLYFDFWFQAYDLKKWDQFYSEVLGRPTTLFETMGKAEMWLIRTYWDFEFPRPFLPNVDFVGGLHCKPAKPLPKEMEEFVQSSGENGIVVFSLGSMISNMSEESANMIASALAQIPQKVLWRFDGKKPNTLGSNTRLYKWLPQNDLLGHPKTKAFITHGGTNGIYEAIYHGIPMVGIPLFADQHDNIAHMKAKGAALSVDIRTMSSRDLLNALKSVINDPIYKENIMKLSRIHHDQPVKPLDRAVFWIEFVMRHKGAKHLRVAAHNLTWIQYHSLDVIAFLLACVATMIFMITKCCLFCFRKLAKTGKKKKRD
As to the kind of experiment: Activity of human UGT2B17 expressed in microsomes isolated from baculovirus infected insect cell assessed as enzyme-mediated (2S,3S,4S,5R,6R)-3,4,5-trihydroxy-6-(5-(4-((6-methoxy-1-methyl-1H-benzo[d]imidazol-2-yl)methoxy)benzyl)-2,4-dioxothiazolidin-3-yl)tetrahydro-2H-pyran-2-carboxylic acid formation at 20 uM after 4 hrs by radio-HPLC/LC-MS/MS analysis in presence of UDPGA.

The test system of data set [3] is Liver microsome. As to the kind of experiment: Drug metabolism in human liver microsomes assessed as formation of 5-(4-((6-hydroxy-1-methyl-1H-benzo[d]imidazol-2-yl)methoxy)benzyl)thiazolidine-2,4-dione at 20 uM after 2 hrs by radio-HPLC/LC-MS/MS analysis in presence of NADPH-generating system and NADPH-generating system/SAM.
For the next data set, the target named is Cytochrome P450 2C19 (Homo sapiens, UniProt P33261). As to the kind of experiment: Activity of human CYP2C19 expressed in microsomes isolated from baculovirus infected insect cell assessed as enzyme-mediated 2-mercapto-3-(4-((6-methoxy-1-methyl-1H-benzo[d]imidazol-2-yl)methoxy)phenyl)propanoic acid formation at 20 uM after 2 hrs by radio-HPLC/LC-MS/MS analysis in presence of NADPH-generating system. The essentials: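 Baculovirus/insect-cell microsomes expressing single human CYPs, 1 mg/ml protein, with 50 mM potassium phosphate (pH 7.4) or 100 mM Tris-HCl (pH 7.5). NADPH-generating system: 2 mM NADP⁺, 20 mM glucose 6-phosphate, 2 units/ml G6PDH, 10 mM MgCl₂. [¹⁴C]rivoglitazone at 20 μM, 2 h at 37°C with shaking. Control used insect-cell control supersomes. Stopped with acetonitrile; supernatant concentrated under nitrogen; metabolites analysed by radio-HPLC, LC-MS and LC-MS/MS.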
Sequence of Cytochrome P450 2C19 (P33261 whole entry): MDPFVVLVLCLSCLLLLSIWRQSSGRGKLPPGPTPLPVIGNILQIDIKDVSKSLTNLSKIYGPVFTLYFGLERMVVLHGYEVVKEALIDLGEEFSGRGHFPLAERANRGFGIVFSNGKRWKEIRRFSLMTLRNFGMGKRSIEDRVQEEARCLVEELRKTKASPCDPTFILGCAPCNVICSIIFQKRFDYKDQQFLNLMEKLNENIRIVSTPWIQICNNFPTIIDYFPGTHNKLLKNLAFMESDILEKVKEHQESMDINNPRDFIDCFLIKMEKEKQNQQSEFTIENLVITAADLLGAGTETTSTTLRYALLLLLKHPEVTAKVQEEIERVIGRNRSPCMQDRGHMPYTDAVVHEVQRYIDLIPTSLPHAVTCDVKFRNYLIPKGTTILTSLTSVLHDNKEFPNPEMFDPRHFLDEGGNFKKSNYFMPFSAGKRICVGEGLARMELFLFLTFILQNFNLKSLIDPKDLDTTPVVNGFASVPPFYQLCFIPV

For data set [4], the target named is T2, UDP-glucuronosyltransferase 1A3 (Homo sapiens, UniProt P35503).
T2 sequence (P35503 whole entry): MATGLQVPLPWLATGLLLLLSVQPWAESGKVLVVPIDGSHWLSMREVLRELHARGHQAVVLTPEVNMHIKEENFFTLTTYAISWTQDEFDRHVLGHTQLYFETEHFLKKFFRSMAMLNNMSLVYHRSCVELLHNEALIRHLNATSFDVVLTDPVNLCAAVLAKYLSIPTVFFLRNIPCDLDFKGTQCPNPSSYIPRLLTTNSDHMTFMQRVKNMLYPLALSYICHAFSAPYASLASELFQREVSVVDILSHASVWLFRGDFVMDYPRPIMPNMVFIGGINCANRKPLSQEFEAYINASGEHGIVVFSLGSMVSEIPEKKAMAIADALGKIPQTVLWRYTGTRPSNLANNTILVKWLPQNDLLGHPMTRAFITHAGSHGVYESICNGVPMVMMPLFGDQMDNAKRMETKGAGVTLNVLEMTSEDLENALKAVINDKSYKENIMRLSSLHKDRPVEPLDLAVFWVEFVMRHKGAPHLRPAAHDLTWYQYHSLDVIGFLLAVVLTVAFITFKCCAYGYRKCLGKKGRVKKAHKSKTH
In words: Activity of human UGT1A3 expressed in microsomes isolated from baculovirus infected insect cell assessed as enzyme-mediated 2-mercapto-3-(4-((6-methoxy-1-methyl-1H-benzo[d]imidazol-2-yl)methoxy)phenyl)propanoic acid formation at 20 uM after 4 hrs by radio-HPLC/LC-MS/MS analysis in presence of UDPGA, UDPGA/SAM and NADPH-generating system in presence of UDPGA and UDPGA/SAM. In a few lines:
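Alamethicin (50 μg/mg protein, 15 min on ice) pretreated expressed human UGT microsomes (1 mg/ml protein) from baculovirus-infected insect cells. Incubation with [¹⁴C]rivoglitazone (20 μM) in 100 mM Tris-HCl (pH 7.5) with 10 mM MgCl₂, started by 5 mM UDPGA, 4 h at 37°C with shaking. UGT insect-cell control supersomes were run alongside. Acetonitrile stop, concentrated supernatant analysed by radio-HPLC, LC-MS and LC-MS/MS.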

Data set [5] addresses T3, UDP-glucuronosyltransferase 1A7 (Homo sapiens, UniProt Q9HAW7).
T3 sequence (Q9HAW7 whole entry): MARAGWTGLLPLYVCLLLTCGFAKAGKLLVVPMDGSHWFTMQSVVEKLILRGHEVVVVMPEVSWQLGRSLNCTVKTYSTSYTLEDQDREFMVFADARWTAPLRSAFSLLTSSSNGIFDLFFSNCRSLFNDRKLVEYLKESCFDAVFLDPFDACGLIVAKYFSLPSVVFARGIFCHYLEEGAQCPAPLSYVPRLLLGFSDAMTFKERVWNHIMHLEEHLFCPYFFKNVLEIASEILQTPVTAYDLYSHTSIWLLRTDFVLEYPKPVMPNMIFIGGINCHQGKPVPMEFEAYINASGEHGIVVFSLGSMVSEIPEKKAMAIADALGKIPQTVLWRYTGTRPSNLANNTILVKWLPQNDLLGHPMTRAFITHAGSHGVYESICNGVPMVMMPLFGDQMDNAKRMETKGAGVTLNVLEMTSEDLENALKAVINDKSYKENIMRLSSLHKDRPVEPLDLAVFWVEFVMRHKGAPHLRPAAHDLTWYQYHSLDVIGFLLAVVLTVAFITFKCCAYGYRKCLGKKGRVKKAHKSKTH
As to the kind of experiment: Activity of human UGT1A7 expressed in microsomes isolated from baculovirus infected insect cell assessed as enzyme-mediated (2S,3S,4S,5R,6R)-3,4,5-trihydroxy-6-(5-(4-((6-methoxy-1-methyl-1H-benzo[d]imidazol-2-yl)methoxy)benzyl)-2,4-dioxothiazolidin-3-yl)tetrahydro-2H-pyran-2-carboxylic acid formation at 20 uM after 4 hrs by radio-HPLC/LC-MS/MS analysis in presence of UDPGA.

With `COc1ccc2nc(COc3ccc(C[14CH]4SC(=O)NC4=O)cc3)n(C)c2c1.Cl` (racemic), the Drug metabolism result with Liver microsome [1] is on record as “metabolite_detected”; in data set [2], “metabolite_not_detected”; with Liver microsome [3], “metabolite_detected”; at Cytochrome P450 2C19, “metabolite_detected”; in data set [4] it was “metabolite_detected”; in data set [5], “metabolite_not_detected”.
